Experiment [1] in a line: Selectivity was expressed as the ratio is IC 50 of plasmin / thrombin. The method, boiled down:
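Ratio of plasmin IC50 to thrombin IC50. Amidolytic assays at 25 °C in 0.1 M Tris-HCl (pH 7.4):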

Experiment [2] in a line: Selectivity was expressed as the ratio is IC 50 of t-PA / thrombin. The essentials: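 Ratio of t-PA IC50 to thrombin IC50. Amidolytic assays in 0.1 M Tris-HCl (pH 7.4) at 25 °C: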
A further experiment concerns the target Plasminogen (Homo sapiens, UniProt P00747). The experiment is described as follows: Inhibitory activity against plasmin.
The target of another experiment is Serine protease 1 (Homo sapiens, UniProt P07477). The experiment is described as follows: Inhibitory activity against trypsin. The essentials: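 Trypsin 93 ng/mL hydrolysing Bz-Phe-Val-Arg-pNA 0.125 mg/mL, 0.1 M Tris-HCl pH 7.4, 25 °C. […] Varying peptide concentrations, 5-min preincubation. IC50 is the concentration producing 50% inhibition of activity against a blank control.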
Chain of Serine protease 1 (P07477 whole entry): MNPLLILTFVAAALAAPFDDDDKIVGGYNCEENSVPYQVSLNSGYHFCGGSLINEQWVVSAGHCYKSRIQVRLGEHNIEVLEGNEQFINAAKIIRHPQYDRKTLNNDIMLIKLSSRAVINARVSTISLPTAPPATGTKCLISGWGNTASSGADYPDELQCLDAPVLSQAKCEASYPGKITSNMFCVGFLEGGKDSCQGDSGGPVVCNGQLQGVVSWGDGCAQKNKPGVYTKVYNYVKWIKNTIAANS

The target of a further experiment is Prothrombin (Bos taurus) (UniProt P00735). The experiment is described as follows: Inhibitory activity against thrombin.
The target in experiment [3] is Coagulation factor X (Bos taurus) (UniProt P00743). The experiment is described as follows: Inhibitory activity against factor Xa.
Chain of Coagulation factor X (Bos taurus) (P00743 whole entry, looked up): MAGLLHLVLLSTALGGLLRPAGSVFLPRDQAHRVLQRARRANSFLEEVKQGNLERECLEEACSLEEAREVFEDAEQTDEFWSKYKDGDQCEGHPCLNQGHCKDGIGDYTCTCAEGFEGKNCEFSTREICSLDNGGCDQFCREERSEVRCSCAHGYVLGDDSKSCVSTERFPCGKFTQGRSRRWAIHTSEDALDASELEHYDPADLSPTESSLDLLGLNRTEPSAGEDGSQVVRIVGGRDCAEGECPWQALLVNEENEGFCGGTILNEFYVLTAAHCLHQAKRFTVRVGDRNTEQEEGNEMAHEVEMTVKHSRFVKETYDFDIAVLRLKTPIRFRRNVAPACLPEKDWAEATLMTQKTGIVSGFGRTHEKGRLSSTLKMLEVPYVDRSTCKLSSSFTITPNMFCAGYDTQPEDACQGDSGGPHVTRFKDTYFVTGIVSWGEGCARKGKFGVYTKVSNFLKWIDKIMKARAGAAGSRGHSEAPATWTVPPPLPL

The source of these data is ChEMBL document CHEMBL1126581 (J Med Chem, 1993).

SMILES strings stand for the structures. Where a SMILES comes first, the peptide text is derived from it. [ ]: non-standard residue; d: D form. The star is where a group is joined. dHpg = N[C@@H](C(=O)O)c1ccc(O)cc1; dChg = N[C@@H](C(=O)O)C1CCCCC1; dPhg = N[C@@H](C(=O)O)c1ccccc1; Boc = CC(C)(C)OC(=O)*

Chain of Plasminogen (P00747 97-580 limits assumed): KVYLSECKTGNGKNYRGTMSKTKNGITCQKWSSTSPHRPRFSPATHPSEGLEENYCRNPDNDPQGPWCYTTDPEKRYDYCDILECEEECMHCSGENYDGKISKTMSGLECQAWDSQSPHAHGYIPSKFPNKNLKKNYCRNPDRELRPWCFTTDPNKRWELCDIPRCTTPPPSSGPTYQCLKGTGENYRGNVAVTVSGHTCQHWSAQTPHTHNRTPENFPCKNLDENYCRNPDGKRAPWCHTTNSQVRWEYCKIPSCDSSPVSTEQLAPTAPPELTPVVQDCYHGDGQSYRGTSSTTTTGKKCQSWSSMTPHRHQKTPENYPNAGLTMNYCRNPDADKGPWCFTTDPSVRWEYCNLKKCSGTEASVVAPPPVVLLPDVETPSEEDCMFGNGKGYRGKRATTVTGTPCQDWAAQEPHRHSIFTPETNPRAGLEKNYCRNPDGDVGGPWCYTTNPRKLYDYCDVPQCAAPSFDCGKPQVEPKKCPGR
Chain of Plasminogen (P00747 581-810 limits assumed): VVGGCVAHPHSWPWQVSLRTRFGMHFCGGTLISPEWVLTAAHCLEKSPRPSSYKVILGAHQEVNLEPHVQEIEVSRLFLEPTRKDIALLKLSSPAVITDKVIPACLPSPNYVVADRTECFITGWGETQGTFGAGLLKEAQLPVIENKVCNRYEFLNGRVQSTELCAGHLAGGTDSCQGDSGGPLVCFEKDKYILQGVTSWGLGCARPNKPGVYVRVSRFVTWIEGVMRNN

Take `CC(C)(C)OC(=O)NC(C(=O)N1CCC[C@H]1C(=O)NC(C=O)CCCN=C(N)N)c1ccc(Cl)c(Cl)c1` (some centres not stated): the Selectivity ratio in experiment [1] amounted to 6; in experiment [2], 1100.

For the compound `CC[C@H](C(=O)N1CCC[C@H]1C(=O)NC(C=O)CCCN=C(N)N)c1ccccc1` (some centres not stated), the Selectivity ratio was 160 in experiment [1] and more than 800 in experiment [2].

For `CC(C)(C)OC(=O)N[C@@H](C(=O)N1CCC[C@H]1C(=O)N[C@H](C=O)CCCN=C(N)N)c1ccc(O)cc1` (Boc-[dHpg]-Pro-Arg-aldehyde), the IC50 (commonly the concentration that inhibits the measured activity by half) amounted to 94 nM against Plasminogen, 17 nM against Serine protease 1, 89 nM against Prothrombin (Bos taurus) and 200 nM in experiment [3]. The Selectivity ratio in experiment [1] was found to be 1; in experiment [2], 180.

As to `CC(C)(C)OC(=O)N[C@@H](C(=O)N1CCC[C@H]1C(=O)N[C@H](C=O)CCCN=C(N)N)c1ccsc1`, the IC50 is 150 nM against Plasminogen, 13 nM against Serine protease 1, 73 nM at Prothrombin (Bos taurus) and 190 nM in experiment [3]. Besides, the Selectivity ratio in experiment [1] worked out at 2; in experiment [2] it was 180.

For `N=C(N)NCCC[C@@H](C=O)NC(=O)[C@@H]1CCCN1C(=O)[C@H]1Cc2ccccc2CN1`, the half-inhibitory concentration (IC50) was 19 nM at Serine protease 1, 25 nM against Prothrombin (Bos taurus) and 4100 nM in experiment [3].

For `CC(C)(C)OC(=O)N[C@H](C(=O)N1CCC[C@H]1C(=O)N[C@H](C=O)CCCN=C(N)N)c1ccc(F)cc1`, the IC50 turned out to be 770 nM on Plasminogen, 24 nM at Serine protease 1, 85 nM at Prothrombin (Bos taurus) and 6700 nM in experiment [3]. The Selectivity ratio in experiment [1] stood at 9; in experiment [2] it was 1100.

For `CC(C)(C)OC(=O)NC(C(=O)N1CCC[C@H]1C(=O)NC(C=O)CCCN=C(N)N)c1cccc(C(F)(F)F)c1` (some centres not stated), the IC50 at Plasminogen was 130 nM; against Serine protease 1, 19 nM; against Prothrombin (Bos taurus), 27 nM; in experiment [3], 1400 nM. The Selectivity ratio in experiment [1] is 5; in experiment [2] it was 560.

In the case of `CN[C@@H](C(=O)N1CCC[C@H]1C(=O)N[C@H](C=O)CCCN=C(N)N)c1ccccc1`, the Selectivity ratio in experiment [1] was found to be 30; in experiment [2] it was 2300.

With `N=C(N)NCCC[C@@H](C=O)NC(=O)[C@@H]1CCCN1C(=O)[C@@H]1NCCc2ccccc21`, the IC50 was 1500 nM against Plasminogen, 23 nM against Serine protease 1 and 19 nM against Prothrombin (Bos taurus).

Turning to `C[C@H](C(=O)N1CCC[C@H]1C(=O)NC(C=O)CCCNC(=N)N)c1ccccc1` (some centres not stated), the IC50 against Plasminogen is 18000 nM; against Serine protease 1, 180 nM; on Prothrombin (Bos taurus), 94 nM; in experiment [3], 31000 nM.

As to `C[C@@H](C(=O)N1CCC[C@H]1C(=O)NC(C=O)CCCN=C(N)N)c1ccccc1` (some centres not stated), the IC50 at Plasminogen is 41000 nM; against Serine protease 1, 890 nM; against Prothrombin (Bos taurus), 5100 nM; in experiment [3] it was 81000 nM. Also, the Selectivity ratio in experiment [1] amounted to 8.

As for `CC(C)(C)OC(=O)N[C@H](C(=O)N1CCC[C@H]1C(=O)NC(C=O)CCCNC(=N)N)c1cccc2ccccc12` (some centres not stated), the IC50 is 180 nM at Plasminogen, 29 nM against Serine protease 1, 55 nM on Prothrombin (Bos taurus) and 210 nM in experiment [3].

Turning to `CC(C)(C)OC(=O)N[C@@H](C(=O)N1CCC[C@H]1C(=O)N[C@H](C=O)CCCN=C(N)N)c1ccccc1` (Boc-[dPhg]-Pro-Arg-aldehyde), the IC50 against Plasminogen was determined as 98 nM; at Serine protease 1 it was 9.8 nM; on Prothrombin (Bos taurus) it was 16 nM; in experiment [3], 260 nM. Besides, the Selectivity ratio was 6 in experiment [1] and 540 in experiment [2].

`C[C@H](C(=O)N1CCC[C@H]1C(=O)NC(C=O)CCCN=C(N)N)c1ccccc1` (some centres not stated): the Selectivity ratio in experiment [1] was 190; in experiment [2] it was more than 100.

On to `NC(N)=NCCC[C@@H](C=O)NC(=O)[C@@H]1CCCN1C(=O)[C@H](N)c1ccccc1` (H-[dPhg]-Pro-Arg-aldehyde), for which the IC50 was 910 nM on Plasminogen, 19 nM against Serine protease 1, 18 nM on Prothrombin (Bos taurus) and 1600 nM in experiment [3]. Moreover, the figures for the Selectivity ratio in experiment [1] and in experiment [2] were 50 and 2200, respectively.

Regarding `CO[C@H](C(=O)N1CCC[C@H]1C(=O)NC(C=O)CCCN=C(N)N)c1ccccc1` (some centres not stated), the IC50 against Plasminogen was found to be 15000 nM; on Prothrombin (Bos taurus), 250 nM; in experiment [3] it was 27000 nM. Further, the Selectivity ratio was 60 in experiment [1] and 3400 in experiment [2].

Take `CN[C@@H](C(=O)N1CCC[C@H]1C(=O)N[C@H](C=O)CCCNC(=N)N)c1ccccc1`: the concentration for half-maximal inhibition (IC50) was found to be 490 nM against Plasminogen, 18 nM against Serine protease 1, 18 nM on Prothrombin (Bos taurus) and 2200 nM in experiment [3].

With `CC(C)(C)OC(=O)N[C@H](Cc1ccccc1)C(=O)N1CCC[C@H]1C(=O)N[C@H](C=O)CCCN=C(N)N`, the IC50 was determined as 190 nM against Plasminogen, 14 nM against Serine protease 1, 45 nM against Prothrombin (Bos taurus) and 1600 nM in experiment [3]. Besides, the Selectivity ratio amounted to 4 in experiment [1] and 20 in experiment [2].

Consider `CC[C@H](C(=O)N1CCC[C@H]1C(=O)NC(C=O)CCCNC(=N)N)c1ccccc1` (some centres not stated), for which the IC50 at Plasminogen worked out at 21000 nM; on Serine protease 1 it was 350 nM; against Prothrombin (Bos taurus), 130 nM; in experiment [3], 33000 nM.

As for `CC(C)(C)OC(=O)N[C@@H](C(=O)N1CCC[C@H]1C(=O)NC(C=O)CCCN=C(N)N)c1ccc2ccccc2c1` (some centres not stated), the IC50 was found to be 55 nM against Plasminogen, 9 nM against Serine protease 1, 18 nM on Prothrombin (Bos taurus) and 50 nM in experiment [3]. Also, the Selectivity ratio was 3 in experiment [1] and 670 in experiment [2].

On to `CC(C)(C)OC(=O)N[C@H](C(=O)N1CCC[C@H]1C(=O)NC(C=O)CCCN=C(N)N)c1cccc2ccccc12` (some centres not stated), for which the Selectivity ratio in experiment [1] was 3.

Consider `CC(C)(C)OC(=O)N[C@@H](C(=O)N1CCC[C@H]1C(=O)N[C@H](C=O)CCCN=C(N)N)c1ccc(F)cc1`, for which the IC50 against Plasminogen was 85 nM; at Serine protease 1, 19 nM; on Prothrombin (Bos taurus), 30 nM; in experiment [3], 1600 nM. Further, the results for the Selectivity ratio in experiment [1] and in experiment [2] were 4 and 600, respectively.

On to `N=C(N)NCCC[C@@H](C=O)NC(=O)[C@@H]1CCCN1C(=O)C1CCc2ccccc2N1` (some centres not stated), for which the IC50 against Plasminogen came out at 15000 nM; against Serine protease 1 it was 570 nM; at Prothrombin (Bos taurus), 3100 nM; in experiment [3] it was 12000 nM. The Selectivity ratio came out at 5 in experiment [1] and 210 in experiment [2].

Turning to `CC(C)(C)OC(=O)N[C@@H](C(=O)N1CCC[C@H]1C(=O)NC(C=O)CCCNC(=N)N)c1cccc2ccccc12` (some centres not stated), the IC50 turned out to be 620 nM against Plasminogen, 14 nM against Serine protease 1, 23 nM at Prothrombin (Bos taurus) and 1400 nM in experiment [3].

On to `CC(C)(C)OC(=O)N[C@@H](C(=O)N1CCC[C@H]1C(=O)N[C@H](C=O)CCCN=C(N)N)C1CCCCC1` (Boc-[dChg]-Pro-Arg-aldehyde), for which the IC50 on Plasminogen amounted to 81 nM; against Serine protease 1, 13 nM; on Prothrombin (Bos taurus), 12 nM; in experiment [3], 81 nM. In addition, the figures for the Selectivity ratio in experiment [1] and in experiment [2] were 7 and 190, respectively.

As for `CC(C)(C)OC(=O)N[C@@H](C(=O)N1CCC[C@H]1C(=O)NC(C=O)CCCN=C(N)N)c1cccc2ccccc12` (some centres not stated), the results for the Selectivity ratio in experiment [1] and in experiment [2] were 30 and 870, respectively.

In the case of `CC(C)(C)OC(=O)NC(C(=O)N1CCC[C@H]1C(=O)NC(C=O)CCCNC(=N)N)c1ccc(Cl)c(Cl)c1` (some centres not stated), the IC50 against Plasminogen stood at 180 nM; against Serine protease 1, 15 nM; on Prothrombin (Bos taurus) it was 28 nM; in experiment [3], 69 nM.
